# These entries were drawn from the full list.
# PGC1a acetyl up – compounds raising PGC1a acetylation signal, primary screen, PGC1a modulator project, cell-based, U2OS, AlphaScreen, signal-increasing mode | activation, % at 15.6 µM | overnight | 350,000 compounds, 0.21% hits;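 active = every replicate reaching activation of at least 50%, whatever the mean replicate activation; inconclusive = replicates that disagree or another doubt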;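 also: hits raise the AlphaScreen acetylation signal above neutral controls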
#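 System – flag-PGC1a/GCN5 U2OS cells · Quantity – 7000 U2OS cells per well · Signal – AlphaScreen proximity luminescence, anti-acetyl-lysine antibody · Schedule – overnight compound treatment, 37 °C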
# G6PC hep suppr – suppressors of forskolin-stimulated G6PC mRNA, dose response, PGC-1a acetylation activator project, cell-based, hepatocytes, RT-qPCR, cherry-picked samples; shares compounds with PGC1a acetyl up; primary mouse hepatocytes; G6PC suppression (normalized activity, % of positive control; higher = more suppression), % at 26 µM; 240 tested, under 10 active;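 active = dose curves showing G6PC suppression whose half-maximal dose is at most twice the top valid dose; inconclusive = flat curves with moderate negative activity, or unreliable fits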;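 also: G6PC expression relative to GAPDH housekeeping gene as delta delta Ct; 0% = median of neutral control wells and 100% = median of positive control wells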
# PCK1 hep suppr – suppression of PCK1 mRNA in primary hepatocytes, dose response, PGC-1a acetylation activator project, cell-based, primary mouse hepatocytes, RT-qPCR, cherry-pick. shares compounds with PGC1a acetyl up. forskolin-stimulated. PCK1 expression decrease, unspecified at 26 µM. 230 tested, under 10 active;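 active = compounds lowering PCK1 expression whose fitted half-maximal concentration is at most twice the top tested dose; inconclusive = flat fit with moderate opposite-direction effect, or poor fit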;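 also: values are delta delta Ct of PCK1 relative to GAPDH; higher delta delta Ct means lower PCK1 expression so positive values indicate hits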
# PGC1a hep suppr – suppression of PGC-1a mRNA in primary hepatocytes, dose response, PGC-1a acetylation activator project, cell-based, primary mouse hepatocytes, RT-qPCR, cherry-pick. PGC-1a mRNA qPCR, forskolin; top dose 26 µM. shares compounds with PGC1a acetyl up. max activity (PGC-1a expression decrease), %. 240 tested, under 10 active;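 active = compound lowering PGC-1a expression with fitted half-maximal concentration at most twice its top tested dose; inconclusive = flat curve with moderate opposite-direction effect, or poor fit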;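 also: 0% = neutral control wells median and 100% = positive control wells median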
# Numbers without * were called inactive; ? = inconclusive; . = not tested or not shown; [ ] = remark or other dose.
SMILES,PGC1a acetyl up,G6PC hep suppr,PCK1 hep suppr,PGC1a hep suppr
COc1cc(NC(=O)CCN2CCN(C)CC2)cc(OC)c1,-50,.,.,.
O=C(N/N=C/C(Br)=C/c1ccccc1)c1ccccc1F,57*,.,.,.
CCOc1ccc(S(N)(=O)=O)cc1-c1nc2c(C(C)(C)C)nn(C)c2c(=O)[nH]1,-50,.,.,.
CC1CC(NS(=O)(=O)c2cccs2)CC(C)(C)C1 (stereo unspecified),265*,99,69,157
O=C(OCc1nnc(-c2ccccc2)o1)C1=COCCO1,-61,.,.,.
CNC[C@H]1Oc2ncc(C#CC3CCCCC3)cc2C(=O)N([C@H](C)CO)C[C@H]1C,-41,.,.,.
c1ccc(-c2c(-c3ccccc3)n(Cc3ccco3)c3ncnc(NCCCn4ccnc4)c23)cc1,125*,267[8 µM],216,88
Cc1ccc(S(=O)(=O)N[C@H]2C=C[C@@H](CC(=O)NCCN3CCCCC3)O[C@H]2CO)cc1,-105,.,33,41
c1coc(CN(Cc2cccs2)Cc2nnnn2C2CCCCC2)c1,?,-10,70,?
C[C@@H]1CN([C@@H](C)CO)C(=O)c2cc(C#CC3CCCC3)cnc2O[C@H]1CN(C)C(=O)Nc1ccccc1,-45,.,.,.
O=C(COc1cccnc1[N+](=O)[O-])NCCc1ccc(Cl)cc1,-49,.,.,.
COc1ccc(-c2cn[nH]c2-c2ccc(O)cc2O)cc1,-42,.,.,.
Cn1nnnc1SCC(=O)NCc1cccc(C(=O)O)c1,-41,.,.,.
COc1cccc(Cn2c(NCc3cccnc3)nc3c2c(=O)n(C)c(=O)n3C)c1,-71,.,.,.
COc1ccc(-c2nc(N)c(C#N)c(-c3cccnc3)c2C)cc1,?,2,7.5,40
Cc1cccc(N(CC(=O)NC(C)(C)C)C(=O)CNC(=O)c2cccs2)c1,-47,.,.,.
CC(C)CC#Cc1ccc([C@H]2[C@H](CO)N3C(=O)CN(C(=O)Nc4cc(F)ccc4F)C[C@@H]23)cc1,-57,.,.,.
C[C@@]12C(=O)OC(=O)[C@]1(C)C1CCC2O1,-47,.,.,.
CC(=O)c1cccc(N(C(=O)Cn2nnc3ccccc32)C(C(=O)NCc2ccccc2)c2ccccn2)c1 (stereo unspecified),?,-29,-11,-33
CC(=O)N(C1=C(N2CCOCC2)C(=O)c2ccccc2C1=O)c1ccc(C(=O)O)cc1,-40,.,.,.
COc1ccc(NCc2nnc(SCC(=O)Nc3cc(C)cc(C)c3)o2)cc1,-52,.,.,.
Cc1noc(C)c1NC(=O)N(C)C[C@H]1Oc2c(NC(=O)c3nc4ccccc4s3)cccc2C(=O)N([C@H](C)CO)C[C@H]1C,-54,.,.,.
Cc1nonc1NC(=O)CSc1nc(C2CCCCC2)nc2ccccc12,-55,.,.,.
COC(=O)C(Nc1ccccc1Cl)(c1cc(C)c(O)c(C)c1)C(F)(F)F (stereo unspecified),69*,30,19[8 µM],?
OC(c1cc(-c2ccc(Cl)cc2)nc2ccccc12)C1CCCCN1 (stereo unspecified),?,213,45,37
SMILES,PGC1a acetyl up,G6PC hep suppr,PCK1 hep suppr,PGC1a hep suppr
C[C@H](CO)N1C[C@H](C)[C@H](CN(C)Cc2ccc(C(=O)Nc3ccccc3N)cc2)Oc2c(NC(=O)c3ccncc3)cccc2C1=O,-52,.,.,.
N#Cc1ccccc1COC(=O)c1ccc2c(c1)OCCO2,?,-9,11,-16
O=C(N/N=C/c1ccc(OC2CSC2)cc1)c1ccc(CN2CCOCC2)cc1,-42,.,.,.
COC1(C)CN(Cc2ccccc2Br)[C@H](/C=C/c2ccccc2)[C@H](Cc2ccccc2)O1 (stereo partly specified),-51,.,.,.
CCCNC(=O)CN(C)C(=O)c1n[nH]c2ccccc12,-43,.,.,.
CCCCN(C)Cc1c(C)[nH]c2ccccc2c1=O,-49,.,.,.
CN(C)C(=O)C[C@H]1CC[C@H](NC(=O)C2CCC2)[C@@H](CO)O1,-44,.,.,.
CN(C)C(=O)c1ccc(-c2ccc([C@H]3[C@H]4CN(C(=O)CC5CC5)CC(=O)N4[C@H]3CO)cc2)cc1,-51,.,.,.
CCOc1ccc(N(C)S(=O)(=O)c2cc(-c3cc(C)no3)ccc2C(C)C)cc1,65*,.,.,?
Brc1ccc2ncnc(NCc3ccccc3)c2c1,-42,.,.,.
COc1ccc(CN2CCn3ncc(C(=O)Nc4ccccc4)c3C2=O)cc1,-129,88,39,53
O=C(COC(=O)c1ccco1)NCc1ccc2c(c1)OCO2,-45,.,.,.
CC(Oc1ccc(Cl)cc1Cl)c1nc(-c2ccc(NC(=O)c3cccnc3)cc2)no1 (stereo unspecified),88*,555,259,?
Clc1ccc(CSc2nnc(-c3cccnc3)n2Cc2ccco2)c(Cl)c1,74*,.,.,.
Cc1ccc(Nc2nc(C)cc(C)c2C(N)=O)c(C)c1,-40,.,.,.
C[N+]1(C)CCC(=C2c3ccccc3CC(=O)c3sccc32)CC1,-94,.,.,.
CNC[C@@H]1OCCCC[C@H](C)Oc2ccc(NS(=O)(=O)c3cccs3)cc2C(=O)N([C@H](C)CO)C[C@@H]1C,-59,.,.,.
CO[C@H]1CN(C)C(=O)c2ccc(NS(=O)(=O)c3ccccc3)cc2OC[C@H](C)N(C(=O)NC(C)C)C[C@@H]1C,-59,.,.,.
Cc1ccc(NC(=O)c2sccc2SCc2cccc(C(F)(F)F)c2)cc1,?,-22,76,141
Nc1ncnc(NCc2ccc(F)cc2)c1[N+](=O)[O-],-50,.,.,.
O=C(O)c1ccccc1C(=O)N1CCN(C(=O)c2ccccc2Cl)CC1,-50,.,.,.
CCN(CC)C(=O)[C@H]1CC(CC(=O)NCc2cccc(C(F)(F)F)c2)C(=O)N2CCc3c([nH]c4ccccc34)[C@]12C (stereo partly specified),-54,.,.,.
CC(C)n1c(N2CCN(CC(=O)NCc3cccs3)CC2)nc2ccccc21,.,35,26,68
C[C@H]1CCCCO[C@H](CN(C)Cc2ccc3c(c2)OCO3)[C@@H](C)CN([C@@H](C)CO)C(=O)c2cc(NC(=O)Nc3ccc(C(F)(F)F)cc3)ccc2O1,-79,.,.,.
COc1cc2cc(C)c3nnc(SCC(=O)Nc4cc(C)on4)n3c2cc1OC,-40,.,.,.
SMILES,PGC1a acetyl up,G6PC hep suppr,PCK1 hep suppr,PGC1a hep suppr
CCn1c(C(C)NC(=O)c2ccccc2C)n[nH]c1=S (stereo unspecified),-50,.,.,.
Cn1ncc(C(=O)Nc2ccc(Cl)cc2)c1C(F)(F)F,-65,.,.,.
O=S(=O)(c1cnccc1N1CCN(/N=C/c2ccccc2)CC1)N1CCCCC1,-57,.,.,.
Nc1c(C(=O)Nc2ccccc2)c2nc3ccccc3nc2n1CCCN1CCOCC1,57*,197,106,-12
O=S(=O)(c1ccc(Cl)cc1)N1[C@@H]2CNC[C@H]1C2c1ccc(-c2cccc(F)c2)cc1 (stereo partly specified),80*,10,47,110
C[C@H]1CN([C@@H](C)CO)C(=O)CCCn2nncc2CO[C@@H]1CN(C)C(=O)c1ccc(N2CCN(C)CC2)cc1,-56,.,.,.
O=C(CCN1CCc2ccccc2C(c2ccccc2)C1)c1ccc2c(c1)OCCO2 (stereo unspecified),69*,.,.,.
CN(C)c1ccc(/C=C/c2ccc3c4ccccc4ccc3[n+]2-c2ccccc2)cc1,-44,.,.,.
C[C@H](CO)N1C[C@H](C)[C@@H](CN(C)Cc2ccccc2F)Oc2ncc(Br)cc2C1=O,-64,.,.,.
CCSC1=N/C(=C\c2ccccc2)C(=O)N1c1ccc(OC)cc1,-51,.,.,.
CNC[C@H]1OCCCC[C@@H](C)Oc2ccc(NS(=O)(=O)c3ccccc3)cc2C(=O)N([C@H](C)CO)C[C@@H]1C,-49,.,.,.
